Hits are enriched below; roughly 1.5% of the tested compounds scored in any of these assays.
T cell modulator: modulates CD8 T cell binding to vesicles; 2C CD8+ T cell-vesicle binding, flow cytometry; active compounds read low; response (vesicle binding), % at 7 µM; hit rate 0.068% among 330,000;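 active = response, share of CD8 T cells binding vesicles, and their 90th percentile fluorescence all below set limits, cut at about 80% in these data, passing the limit was not always enough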;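 also: values below 100% mean blocked vesicle binding to the CD8+ T cells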
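Material: 2C TCR transgenic mouse naive CD8+ T cells, MACS-purified. Also added: QL9-charged Drosophila Ld/ICAM-1/B7-1 vesicles. Timing: binding 1.5 h at 37 °C. Measured by: high-throughput flow cytometry with anti-B7-1 and anti-CD8 staining. Read-out: percent CD8+ FL2 mean versus row control. Controls: Unloaded micro-vesicles (low), QL9 vesicles with 0.7% DMSO (high).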
LANA-H2B inh: blocks KSHV LANA binding to histone H2A/H2B | cell-free LANA-H2A/H2B peptide, fluorescence polarization | inhibition, % (test concentration not listed) | hit rate 0.6% among 320,000 | AID 2629; in the data active = inhibition mostly above about 10%, no sharp cut-off; inactive = mostly below about 6.7%
HDAC3 inh: inhibitors of human histone deacetylase 3. hit rate 0.15% among 320,000. recombinant HDAC3, fluorogenic peptide/trypsin coupled, fluorescence. O15379. inhibition, % at 8.3 µM; in the data active = inhibition above about 26%, passing the limit was not always enough; inconclusive = no clear call, values can overlap the other calls
DSG3 Ab inh: blocks pemphigus antibody binding to human desmoglein-3; P32926; DSG3-coupled beads, scFv-anti-DSG3-GFP binding, flow cytometry; active compounds read low; binding (percent of control), % at 10 µM; hit rate 0.48% among 310,000; AID 588358;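 active = binding more than 3 SD below its plate's average and above zero; inconclusive = below that plate limit but binding exactly zero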;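 also: hits lower antibody fragment binding to DSG3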
Target sequence (P32926 whole entry, looked up, the tested form may be a part): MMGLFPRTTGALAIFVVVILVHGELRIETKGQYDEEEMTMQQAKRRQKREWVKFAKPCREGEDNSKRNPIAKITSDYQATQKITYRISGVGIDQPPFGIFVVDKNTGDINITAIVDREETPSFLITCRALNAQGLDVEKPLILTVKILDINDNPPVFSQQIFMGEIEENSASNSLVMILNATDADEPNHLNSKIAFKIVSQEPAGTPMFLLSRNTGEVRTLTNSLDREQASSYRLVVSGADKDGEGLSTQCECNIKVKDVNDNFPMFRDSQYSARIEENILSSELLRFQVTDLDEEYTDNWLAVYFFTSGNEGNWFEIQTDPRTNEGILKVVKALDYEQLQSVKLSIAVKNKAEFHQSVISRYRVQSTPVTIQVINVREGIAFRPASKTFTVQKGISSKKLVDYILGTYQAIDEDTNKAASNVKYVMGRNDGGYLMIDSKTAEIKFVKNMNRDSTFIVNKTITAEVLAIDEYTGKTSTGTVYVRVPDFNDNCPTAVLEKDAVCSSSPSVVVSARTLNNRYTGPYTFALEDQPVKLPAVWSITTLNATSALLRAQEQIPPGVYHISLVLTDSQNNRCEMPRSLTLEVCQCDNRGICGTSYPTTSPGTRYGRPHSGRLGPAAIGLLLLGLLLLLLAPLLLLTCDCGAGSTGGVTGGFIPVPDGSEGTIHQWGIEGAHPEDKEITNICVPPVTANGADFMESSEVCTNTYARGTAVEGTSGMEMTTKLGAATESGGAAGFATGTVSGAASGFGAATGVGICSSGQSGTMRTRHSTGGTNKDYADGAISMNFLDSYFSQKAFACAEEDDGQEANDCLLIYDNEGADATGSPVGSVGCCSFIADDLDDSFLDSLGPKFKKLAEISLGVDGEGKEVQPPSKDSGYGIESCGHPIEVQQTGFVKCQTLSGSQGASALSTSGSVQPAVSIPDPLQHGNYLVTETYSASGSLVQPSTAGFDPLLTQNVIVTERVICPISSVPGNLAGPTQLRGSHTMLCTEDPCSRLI
Arrestin-AP2 inh: blocks beta-arrestin peptide binding to AP2 adaptin; FITC-arrestin peptide / GST-AP2 beads, flow cytometry; AP2 beta2 appendage carries R879A mutation; inhibition, % at 10 µM; hit rate 0.31% among 340,000; AID 504490;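 active = inhibition above a set limit, near 3 SD of compounds lacking own fluorescence, cut at about 54% in these data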;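 also: plate controls were DMSO wells for no effect and 5 µM unlabelled arrestin peptide for full effect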
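System: GST-AP2 R879A glutathione beads; medium: PBS, Tween 20 0.05%, BSA 0.1%; reagent: fluorescein-tagged arrestin peptide at 50 nM final; schedule: pre-incubation 12 min, peptide binding 1 h, room temperature; detection: flow cytometry, FL1 (488/535 nm); read-out: inhibition as reduced fluorescein signal on beads, percent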
Arr AP2 CP1: inhibitors of human beta-arrestin and AP2 interaction; shares compounds with Arrestin-AP2 inh; GST-AP2 beads, FITC arrestin peptide binding, flow cytometry; GST-fused beta2-adaptin appendage, R879A mutant; inhibition, % at 10 µM; hit rate 2% among 1,300; AID 504908;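 active = inhibition above a set limit, roughly 3 SD of non-fluorescent compound noise, cut at about 38% in these data; inactive = inhibition at or below that limit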;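 also: loss of bead fluorescence from 50 nM FITC arrestin peptide bound to appendage; 0% = negative control wells and 100% = excess unlabelled arrestin peptide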
GST-FITC bead: counter-screen for beta-arrestin AP2 inhibitors: GST-GSH bead binding; hit rate 2% among 1,300; shares compounds with Arrestin-AP2 inh; GST-fluorescein binding to GSH beads, fluorescence; inhibition, % at 10 µM; AID 588338;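 active = inhibition above 50%, about 3 SD of the inhibition seen with non-fluorescent compounds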;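 also: fluorescein maleimide labelled GST captured on 4 micron glutathione beads; higher means more loss of bead fluorescence from quenching or blocked binding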
* = called active by the depositor; u = inconclusive; x = not tested or not shown.

SMILES	T cell modulator	LANA-H2B inh	HDAC3 inh	DSG3 Ab inh	Arrestin-AP2 inh	Arr AP2 CP1	GST-FITC bead
O=C(Oc1ccccc1F)c1ccc2c(=O)n3c(nc2c1)CCC3	215	-2	7	99	57*	5	-1
COCc1nnc(NC(=O)C2CC(=O)N(C3CCCC3)C2)s1 (stereo not drawn)	324	-2	8	93	0	x	x
C=CCN1C(=O)C(Cc2ccc(F)cc2)S/C1=N/N=C/c1cccs1 (stereo not drawn)	608	1	-4	103	10	x	x
Cc1ccccc1/C=N/Nc1ccc(Cl)nn1	963	2	-12	108	60*	-14	-4
Cc1ccc(Cc2ccc(C(=O)NNC(N)=S)o2)cc1	200	-3	3	97	59*	-8	-2
CCc1ccc(NC(=O)C2CCN(S(=O)(=O)c3c(C)noc3/C=C/N(C)C)CC2)cc1	126	-5	2	102	55*	4	-8
COc1cc(/C=N/Nc2ccc(Cl)c(C(=O)O)c2)ccc1OC(=O)c1ccccc1F	660	-2	6	99	-1	x	x
COc1ccccc1C(=O)NNC(=O)c1cccc(Cl)c1	158	-3	-1	95	1	x	x
O=C(O)c1ccc(NS(=O)(=O)c2ccc3c(c2)OCCCO3)cc1	373	2	4	121	-26	x	x
COc1ccc(C(=O)Nc2ccc(N3CCN(C)CC3)cc2)cc1OC	318	-1	0	97	65*	4	4
COCCSc1nnc(NS(=O)(=O)c2ccc(C)cc2)s1	258	6	-8	98	59*	3	-2
O=C(Cc1cccc(NC(=O)C2CCN(S(=O)(=O)c3cccc([N+](=O)[O-])c3)CC2)c1)Nc1cccc(C(=O)N2CCCCC2)c1	x	x	x	97	9	x	x
Cc1ccc(OCc2cn3cccnc3n2)cc1	392	-4	6	134	67*	-5	11
CC(=O)Nc1ccc(C(=O)Nc2ccc(S(=O)(=O)N3CCOCC3)cc2)cc1	174	-1	3	112	21	x	x
COc1ccc(F)cc1CN1CCN(C(=O)c2ccc(S(=O)(=O)N3CCCCCC3)cc2)CC1	x	x	x	93	2	x	x
CC1/C(=N/O)C(CN(C)C)C2CC1C2(C)C (stereo not drawn)	212	0	6	96	2	x	x
Nn1c(SCC(=O)Nc2ccccc2Oc2ccccc2)nnc1C1CC1	x	x	x	104	-9	x	x
CCOc1ccc(-c2c(C(=O)N/N=C/c3ccc(O)cc3)nnn2-c2nonc2N)cc1	691	-1	x	98	33	x	x
Cn1c(CC(=O)NNC(=O)c2ccc(F)cc2F)nc2ccccc21	374	-1	-3	112	19	x	x
O=C(ONC(=O)C1C2C=CC(C2)C1C(=O)NOC(=O)c1ccccc1)c1ccccc1 (stereo not drawn)	x	x	x	97	35	x	x
COc1cc(C=C2C(=O)OC(C)(C)OC2=O)cc(Cl)c1OCC(=O)Nc1ccccc1	308	9	2	84	29	x	x
Cc1cccc(NC(=S)N(Cc2ccc(Cl)cc2)Cc2ccc(C(=O)O)cc2)c1	295	1	-1	98	56*	3	-4
O=C(CSc1nc2ccccc2c(=O)n1Cc1ccc(F)cc1)NCc1cccs1	259	-4	4	119	87*	24	181*
CCOC(=O)c1cnc2ccccc2c1NCc1ccco1	382	-14	-2	101	3	x	x
CCN(CC(=O)Nc1ccc(NC(C)=O)cc1)C(=O)CCCc1c[nH]c2ccccc12	310	5	5	x	62*	-4	-5
COc1cccc(/C=N/NC(=O)COc2cccc3cccnc23)c1O	225	-1	-6	105	60*	-11	-1
CCn1c(=O)n(CC)c2cc(N3CCCC3)c(NC(=O)c3ccccc3F)cc21	346	2	2	x	7	-2	-8
Cc1cc(C)c2sc(N(CCCN(C)C)C(=O)c3ccc(S(=O)(=O)N(C)C4CCCCC4)cc3)nc2c1	224	-3	20	112	57*	-2	-6

Assay outcomes: PubChem, several laboratories
